From ChEMBL document CHEMBL1125283, “Improvement in potency of an oxytocin antagonist after systematic substitutions with L-tryptophan” (J Med Chem, 1991) come the findings set out here.

Numbered stars: 1 amine (or outer) side, 2 acyl side, 3 side chain; on linkers, the order of the positions; unused ones are H or OH. Bridge positions count the residues as written; N and C are the ends. Square brackets hold non-standard residues; d marks the D form. Peptide text beside a SMILES is read from it. X1 = O=C(CC1(S[*:2])CCCCC1)[*:1]

For assay [1], the species on record is Rattus norvegicus. Put plainly: Compound was evaluated for the competitive antagonism to Arginine vasopressin (AVP) in rat antidiuretic assay. Type of assay: functional, organism-based. The settings on record: Urine, read-out: pA2 (converted). In short, it runs like this:
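Water-loaded rats under ethanol anesthesia; antidiuretic response to AVP standard. In vivo pA2 estimated by dividing the effective dose (molar level of antagonist halving the agonist response) by an estimated distribution volume of 67 mL/kg.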

For assay [2], the species on record is Rattus norvegicus. Kind of assay: Competitive antagonist activity on oxytocin contractile action in isolated rat uterus. The format is functional. To be noted: read-out: pA2 (converted). In short, it runs like this:
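Uteri isolated from rats in natural estrus, bathed in Van Dyke-Hastings solution with 0.5 mM Mg2+. Isometric contractions to OT doses recorded by force-displacement transducer; response quantified as integrated area under peaks. Synthetic OT (450 units/mg) standard. pA2 by Schild method from at least four separate assays; mixed agonist/antagonist potencies approximated.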

Consider `CC[C@H](C)[C@@H]1NC(=O)[C@@H](Cc2c[nH]c3ccccc23)NC(=O)CC2(CCCCC2)SSC[C@@H](C(=O)N2CCC[C@H]2C(=O)N[C@@H](CCCN=C(N)N)C(=O)N[C@@H](Cc2c[nH]c3ccccc23)C(N)=O)NC(=O)[C@H](CC(N)=O)NC(=O)[C@H](CCC(N)=O)NC1=O`, for which the figures for the Kb in the assay filed under Rattus norvegicus [1] and in the assay listed under Rattus norvegicus [2] were greater than 1000 nM and 9.33 nM, respectively. The corresponding values for `CC[C@H](C)[C@@H]1NC(=O)[C@@H](Cc2c[nH]c3ccccc23)NC(=O)CC2(CCCCC2)SSC[C@@H](C(=O)N2CCC[C@H]2C(=O)N[C@@H](Cc2c[nH]c3ccccc23)C(=O)NCC(N)=O)NC(=O)[C@H](CC(N)=O)NC(=O)[C@H](CCC(N)=O)NC1=O` are greater than 1000 nM and 6.03 nM. `CC[C@H](C)[C@H](NC(=O)[C@@H](Cc1c[nH]c2ccccc12)NC(=O)CC12CC3CC(CC(C3)C1)C2)C(=O)N[C@@H](CCC(N)=O)C(=O)N[C@@H](CC(N)=O)C(=O)N[C@H](C(=O)N1CCC[C@H]1C(=O)N[C@@H](CCCN=C(N)N)C(=O)NCC(N)=O)C(C)C`: the Kb in the assay filed under Rattus norvegicus [2] was 4270 nM. In the case of `CC[C@H](C)[C@@H]1NC(=O)[C@@H](Cc2c[nH]c3ccccc23)NC(=O)CC2(CCCCC2)SSC[C@@H](C(=O)N2CCC[C@H]2C(=O)N[C@@H](CCCN=C(N)N)C(=O)N[C@@H](Cc2cn(C=O)c3ccccc23)C(N)=O)NC(=O)[C@H](CC(N)=O)NC(=O)[C@H](CCC(N)=O)NC1=O`, in the assay listed under Rattus norvegicus [2], the Kb was 21.4 nM.

Regarding `CC[C@H](C)[C@H](NC(=O)[C@@H](Cc1c[nH]c2ccccc12)NC(=O)CC12CC3CC(CC(C3)C1)C2)C(=O)N[C@@H](CCC(N)=O)C(=O)N[C@@H](CC(N)=O)C(=O)N[C@@H](Cc1c[nH]c2ccccc12)C(=O)N1CCC[C@H]1C(=O)N[C@@H](CCCN=C(N)N)C(=O)NCC(N)=O`, in the assay filed under Rattus norvegicus [2], the Kb is 302 nM. On the same count and under the same terms, then `CC[C@H](C)[C@@H]1NC(=O)[C@@H](Cc2c[nH]c3ccccc23)NC(=O)CC2(CCCCC2)SSC[C@@H](C(=O)N2c3ccccc3C[C@H]2C(=O)N[C@@H](CCCN=C(N)N)C(=O)NCC(N)=O)NC(=O)[C@H](CC(N)=O)NC(=O)[C@H](CCC(N)=O)NC1=O`, with 12 nM. For `CC[C@H](C)[C@@H]1NC(=O)[C@@H](Cc2c[nH]c3ccccc23)NC(=O)CC2(CCCCC2)SSC[C@@H](C(=O)N[C@@H](Cc2c[nH]c3ccccc23)C(=O)N[C@@H](CCCN=C(N)N)C(=O)NCC(N)=O)NC(=O)[C@H](CC(N)=O)NC(=O)[C@H](CCC(N)=O)NC1=O`, the Kb in the assay listed under Rattus norvegicus [1] was greater than 1580 nM; in the assay listed under Rattus norvegicus [2], 8.71 nM. On to `CC[C@H](C)[C@H](NC(=O)[C@@H](Cc1c[nH]c2ccccc12)NC(=O)[C@H](Cc1c[nH]c2ccccc12)NC(C)=O)C(=O)N[C@@H](CCC(N)=O)C(=O)N[C@@H](CC(N)=O)C(=O)N[C@H](C(=O)N1CCC[C@H]1C(=O)N[C@@H](CCCN=C(N)N)C(=O)NCC(N)=O)C(C)C`, for which the Kb in the assay listed under Rattus norvegicus [2] is 3720 nM. Same read-out and setting: then `CC[C@H](C)[C@@H]1NC(=O)[C@H](Cc2c[nH]c3ccccc23)NC(=O)CC2(CCCCC2)SSC[C@@H](C(=O)N2CCC[C@H]2C(=O)N[C@@H](CCCN=C(N)N)C(=O)NCC(N)=O)NC(=O)[C@H](CC(N)=O)NC(=O)[C@H](CCC(N)=O)NC1=O` (WIQNCPRG-NH2; linker N-5 via X1), with 316 nM.

For the compound `CC[C@H](C)[C@@H]1NC(=O)[C@@H](Cc2c[nH]c3ccccc23)NC(=O)CC2(CCCCC2)SSC[C@@H](C(=O)N2CCC[C@H]2C(=O)N[C@@H](CCCN=C(N)N)C(=O)NCC(N)=O)NC(=O)[C@H](CC(N)=O)NC(=O)[C@H](CCC(N)=O)NC1=O` ([dW]IQNCPRG-NH2; linker N-5 via X1), the Kb in the assay filed under Rattus norvegicus [1] is greater than 1260 nM.
